Source: ChEMBL document CHEMBL4819034, “Tricyclic-Carbocyclic RORγt Inverse Agonists-Discovery of BMS-986313” (J Med Chem, 2021)

Assays:
[1] = Half life in human liver microsomes; assay type: ADME, Microsome
In short: (§1)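 Liver microsome half-life (min) measured in human, mouse, rat, dog and cyno liver microsomes.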

[2] = Half life in rat liver microsomes; assay type: ADME, Microsome; in short: as §1
[3] = Half life in dog liver microsomes; assay type: ADME, Canis lupus familiaris, Microsome; in short: as §1
[4] = Half life in cynomolgus monkey liver microsomes; assay type: ADME, Macaca fascicularis, Microsome; in short: as §1
[5] = target: T1, Nuclear receptor subfamily 1 group I member 2 (Homo sapiens, UniProt O75469); assay: Inverse agonist activity at PXR (unknown origin)
T1 sequence (O75469 whole entry): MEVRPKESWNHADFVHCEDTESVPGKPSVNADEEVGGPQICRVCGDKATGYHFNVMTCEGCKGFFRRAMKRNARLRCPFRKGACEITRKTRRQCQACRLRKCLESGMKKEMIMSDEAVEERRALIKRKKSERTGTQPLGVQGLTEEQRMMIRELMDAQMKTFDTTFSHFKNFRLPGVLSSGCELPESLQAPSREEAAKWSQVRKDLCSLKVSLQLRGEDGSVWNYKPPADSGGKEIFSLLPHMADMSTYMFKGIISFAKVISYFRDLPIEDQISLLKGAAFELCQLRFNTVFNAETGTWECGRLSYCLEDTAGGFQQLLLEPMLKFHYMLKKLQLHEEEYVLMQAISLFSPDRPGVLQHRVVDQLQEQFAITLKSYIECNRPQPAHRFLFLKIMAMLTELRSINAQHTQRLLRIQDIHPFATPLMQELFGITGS

[6] = target: Voltage-gated inwardly rectifying potassium channel KCNH2 (Homo sapiens, UniProt Q12809); assay: Inhibition of human ERG by patch-clamp assay
Voltage-gated inwardly rectifying potassium channel KCNH2, sequence (Q12809 whole entry): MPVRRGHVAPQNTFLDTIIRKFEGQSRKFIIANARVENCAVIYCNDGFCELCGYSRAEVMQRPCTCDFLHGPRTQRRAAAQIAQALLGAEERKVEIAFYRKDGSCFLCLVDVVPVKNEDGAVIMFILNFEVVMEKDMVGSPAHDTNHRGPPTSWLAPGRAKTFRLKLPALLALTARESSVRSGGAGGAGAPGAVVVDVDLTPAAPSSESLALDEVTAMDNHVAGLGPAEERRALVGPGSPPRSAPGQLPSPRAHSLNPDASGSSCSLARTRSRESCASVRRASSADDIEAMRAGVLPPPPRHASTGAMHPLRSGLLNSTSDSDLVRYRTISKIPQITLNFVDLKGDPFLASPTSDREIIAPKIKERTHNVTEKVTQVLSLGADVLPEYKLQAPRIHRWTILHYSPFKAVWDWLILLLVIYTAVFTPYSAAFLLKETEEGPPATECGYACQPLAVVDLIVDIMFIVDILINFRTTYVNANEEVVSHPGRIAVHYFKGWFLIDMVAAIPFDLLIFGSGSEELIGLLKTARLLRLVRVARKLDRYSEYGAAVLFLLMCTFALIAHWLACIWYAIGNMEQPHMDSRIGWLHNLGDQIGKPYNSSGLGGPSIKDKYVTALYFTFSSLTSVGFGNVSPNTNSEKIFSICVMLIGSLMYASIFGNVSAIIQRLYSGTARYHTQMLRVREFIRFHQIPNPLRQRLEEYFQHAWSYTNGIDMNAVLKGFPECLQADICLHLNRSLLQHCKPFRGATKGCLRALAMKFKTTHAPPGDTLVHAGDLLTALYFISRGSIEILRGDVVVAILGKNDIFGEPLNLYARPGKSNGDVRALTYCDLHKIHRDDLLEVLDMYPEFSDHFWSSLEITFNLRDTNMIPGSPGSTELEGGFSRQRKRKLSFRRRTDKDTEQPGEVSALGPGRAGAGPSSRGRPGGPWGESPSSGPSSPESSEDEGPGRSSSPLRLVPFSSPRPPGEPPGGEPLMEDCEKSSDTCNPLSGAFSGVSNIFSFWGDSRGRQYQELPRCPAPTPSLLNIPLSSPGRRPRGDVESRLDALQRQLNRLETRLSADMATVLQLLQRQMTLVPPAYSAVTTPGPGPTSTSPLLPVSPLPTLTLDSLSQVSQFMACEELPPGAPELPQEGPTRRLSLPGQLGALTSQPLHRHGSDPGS

Cytochrome P450 2D6 = Cytochrome P450 2D6 (Homo sapiens, UniProt P10635); assay: Inhibition of CYP2D6 (unknown origin); assay type: ADME
Cytochrome P450 2D6, sequence (P10635 whole entry): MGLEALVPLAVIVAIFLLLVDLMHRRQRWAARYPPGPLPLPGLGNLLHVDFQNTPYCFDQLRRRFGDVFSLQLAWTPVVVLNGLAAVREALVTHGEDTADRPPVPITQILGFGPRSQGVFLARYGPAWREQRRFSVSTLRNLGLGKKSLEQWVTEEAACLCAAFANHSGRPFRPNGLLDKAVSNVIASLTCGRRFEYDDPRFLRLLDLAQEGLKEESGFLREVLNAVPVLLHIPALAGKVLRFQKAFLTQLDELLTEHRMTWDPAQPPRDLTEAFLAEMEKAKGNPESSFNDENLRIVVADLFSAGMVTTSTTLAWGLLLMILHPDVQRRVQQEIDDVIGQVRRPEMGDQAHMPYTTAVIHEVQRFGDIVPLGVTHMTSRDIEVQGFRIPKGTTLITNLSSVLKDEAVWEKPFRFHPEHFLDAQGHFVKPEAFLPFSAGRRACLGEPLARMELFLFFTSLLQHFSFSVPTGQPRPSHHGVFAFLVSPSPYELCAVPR

Cytochrome P450 2C8 = target: T2, Cytochrome P450 2C8 (Homo sapiens, UniProt P10632); assay: Inhibition of CYP2C8 (unknown origin); assay type: ADME
T2 sequence (P10632 whole entry): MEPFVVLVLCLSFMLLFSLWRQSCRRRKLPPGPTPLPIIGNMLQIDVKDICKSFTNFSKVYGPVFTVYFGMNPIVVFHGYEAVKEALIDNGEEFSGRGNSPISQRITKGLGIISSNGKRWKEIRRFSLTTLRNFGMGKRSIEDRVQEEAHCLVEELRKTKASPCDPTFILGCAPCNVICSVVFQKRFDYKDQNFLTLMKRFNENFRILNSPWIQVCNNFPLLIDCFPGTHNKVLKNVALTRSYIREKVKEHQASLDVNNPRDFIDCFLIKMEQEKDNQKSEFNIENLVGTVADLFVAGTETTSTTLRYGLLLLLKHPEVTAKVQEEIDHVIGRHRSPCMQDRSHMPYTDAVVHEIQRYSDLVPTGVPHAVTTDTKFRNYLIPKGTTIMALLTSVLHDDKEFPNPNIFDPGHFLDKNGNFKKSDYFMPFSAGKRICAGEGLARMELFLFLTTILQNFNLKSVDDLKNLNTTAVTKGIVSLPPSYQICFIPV

[7] = Clearance in rat at 2 mg/kg, iv; assay type: ADME, organism-based; conditions: in vivo
In short: (§2)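 Single-dose PK, IV and PO. Doses: mouse and rat 2 mg/kg IV / 4 mg/kg PO; dog and cyno 1 mg/kg IV, with 1 or 2 mg/kg PO.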

[8] = Cmax in rat at 4 mg/kg, po; assay type: ADME, organism-based; design: route oral, dose 4 mg/kg; conditions: in vivo; in short: as §2
[9] = Oral bioavailability in rat at 4 mg/kg; assay type: ADME, organism-based; conditions: in vivo; in short: as §2
[10] = Cmax in dog at 2 mg/kg, po; assay type: ADME, organism-based, Canis lupus familiaris; design: route oral, dose 2 mg/kg; conditions: in vivo; in short: as §2
[11] = Oral bioavailability in dog at 2 mg/kg; assay type: ADME, organism-based, Canis lupus familiaris; conditions: in vivo; in short: as §2
[12] = Oral bioavailability in cynomolgus monkey at 2 mg/kg; assay type: ADME, organism-based, Macaca fascicularis; conditions: in vivo; in short: as §2
Mus musculus [13] = assay: Protection against imiquimod-induced C57BL/6 mouse model of psoriasis assessed as reduction in IL-17A mRNA levels at 5 mg/kg, po BID for 7 days by RT-PCR analysis relative to control; assay type: functional; design: scale not given: the % may be the effect or the level left; conditions: time 7 day
Mus musculus [14] = assay: Protection against imiquimod-induced C57BL/6 mouse model of psoriasis assessed as reduction in IL-17F mRNA levels at 5 mg/kg, po BID for 7 days by RT-PCR analysis relative to control; assay type: functional; design: scale not given: the % may be the effect or the level left; conditions: time 7 day
Mus musculus [15] = assay: Protection against imiquimod-induced C57BL/6 mouse model of psoriasis assessed as reduction in IL-17F mRNA levels at 10 mg/kg, po BID for 7 days by RT-PCR analysis relative to control; assay type: functional; design: scale not given: the % may be the effect or the level left; conditions: time 7 day
Mus musculus [16] = assay: Protection against imiquimod-induced C57BL/6 mouse model of psoriasis assessed as reduction in IL-17F mRNA levels at 20 mg/kg, po BID for 7 days by RT-PCR analysis relative to control; assay type: functional; design: scale not given: the % may be the effect or the level left; conditions: time 7 day
Mus musculus [17] = assay: Protection against recombinant human IL23-induced acanthosis C57BL/6 mouse model assessed as inhibition of ear thickening at 6 mg/kg, po BID for 10 days and measured every other day relative to control; assay type: functional; conditions: C57BL/6, po, 240 h, time 10 day
In short: (§3)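 IL-23 ear-injection acanthosis model in C57BL/6 mice with BID oral dosing. Ear thickness % change was recorded every other day, before each next injection, from a day 0 baseline. Inhibition of ear thickening was calculated against the placebo arm from the area under the curve over the study duration.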

Mus musculus [18] = assay: Protection against recombinant human IL23-induced acanthosis C57BL/6 mouse model assessed as inhibition of ear thickening at 15 mg/kg, po BID for 10 days and measured every other day relative to control; assay type: functional; conditions: C57BL/6, po, 240 h, time 10 day; in short: as §3
Mus musculus [19] = assay: Protection against recombinant human IL23-induced acanthosis C57BL/6 mouse model assessed as change in ear thickness score at 15 mg/kg, po BID for 10 days and measured every other day relative to control; assay type: functional; conditions: time 10 day
In short: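 IL-23 was injected into the ear of C57BL/6 mice to induce dermal inflammation and epidermal hyperplasia. Ear thickness was measured at baseline on day 0, then as % change every other day before each next ear injection. Oral dosing was BID.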

Mus musculus [20] = assay: Protection against recombinant human IL23-induced acanthosis C57BL/6 mouse model assessed as reduction in IL-17F mRNA levels at 3 mg/kg, po BID BID for 10 days by qRT-PCR analysis relative to control; assay type: functional; design: scale not given: the % may be the effect or the level left; conditions: time 10 day
In short: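 In the IL-23 ear-injection model in C57BL/6 mice with BID oral dosing, ear tissue was collected from all animals at study end on day 10. IL-17A and IL-17F mRNA expression was quantified by qPCR and compared with the placebo arm.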

Molecule `CC(C)(O)C(=O)N[C@@H]1CC[C@@]2(S(=O)(=O)c3ccc(F)cc3)c3ccc(C(F)(C(F)(F)F)C(F)(F)F)cc3CC[C@@H]12` has a half-life [1] of 120 min, a half-life [2] of 120 min and a half-life [3] of 120 min. For the same molecule, the half-life [4] was 120 min, the EC50 [5] was over 5 µM and the IC50 [6] was 19 µM. It also gave an IC50 (Cytochrome P450 2D6) of 20 µM, an IC50 (Cytochrome P450 2C8) of 12 µM and a clearance [7] of 4.2 mL/min/kg. For the same molecule, the Cmax [8] was 1000 nM, the bioavailability [9] was 65% and the Cmax [10] was 1300 nM. For the same molecule, the bioavailability [11] was 83%, the bioavailability [12] was 75% and the Activity (Mus musculus [13]) was 75.9%. For the same molecule, the Activity (Mus musculus [14]) was 79.2%, the Activity (Mus musculus [15]) was 89.7% and the Activity (Mus musculus [16]) was 97.9%. It also gave an inhibition in vivo at 6 mg/kg (Mus musculus [17]) of 43.4%, an inhibition in vivo at 15 mg/kg (Mus musculus [18]) of 66.8% and an Activity (Mus musculus [19]) of 66.8%. For the same molecule, the Activity (Mus musculus [20]) was 13.7%.
